# Test results taken from ChEMBL document CHEMBL3797175, “Discovery of 6-(difluoro(6-(4-fluorophenyl)-[1,2,4]triazolo[4,3-b][1,2,4]triazin-3-yl)methyl)quinoline as a highly potent and selective c-Met inhibitor” (Eur J Med Chem, 2016).
# Activity calls are given as the source filed them. No cut-off for these calls is given here.
# Experiments:
# [1] = target: T1, Hepatocyte growth factor receptor (Homo sapiens, UniProt P08581); experiment: Inhibition of c-Met in human NCI-H441 cells assessed as inhibition of HGF-induced cell invasion after 24 hrs by crystal violet staining based microscopic analysis
# T1 sequence (P08581 whole entry): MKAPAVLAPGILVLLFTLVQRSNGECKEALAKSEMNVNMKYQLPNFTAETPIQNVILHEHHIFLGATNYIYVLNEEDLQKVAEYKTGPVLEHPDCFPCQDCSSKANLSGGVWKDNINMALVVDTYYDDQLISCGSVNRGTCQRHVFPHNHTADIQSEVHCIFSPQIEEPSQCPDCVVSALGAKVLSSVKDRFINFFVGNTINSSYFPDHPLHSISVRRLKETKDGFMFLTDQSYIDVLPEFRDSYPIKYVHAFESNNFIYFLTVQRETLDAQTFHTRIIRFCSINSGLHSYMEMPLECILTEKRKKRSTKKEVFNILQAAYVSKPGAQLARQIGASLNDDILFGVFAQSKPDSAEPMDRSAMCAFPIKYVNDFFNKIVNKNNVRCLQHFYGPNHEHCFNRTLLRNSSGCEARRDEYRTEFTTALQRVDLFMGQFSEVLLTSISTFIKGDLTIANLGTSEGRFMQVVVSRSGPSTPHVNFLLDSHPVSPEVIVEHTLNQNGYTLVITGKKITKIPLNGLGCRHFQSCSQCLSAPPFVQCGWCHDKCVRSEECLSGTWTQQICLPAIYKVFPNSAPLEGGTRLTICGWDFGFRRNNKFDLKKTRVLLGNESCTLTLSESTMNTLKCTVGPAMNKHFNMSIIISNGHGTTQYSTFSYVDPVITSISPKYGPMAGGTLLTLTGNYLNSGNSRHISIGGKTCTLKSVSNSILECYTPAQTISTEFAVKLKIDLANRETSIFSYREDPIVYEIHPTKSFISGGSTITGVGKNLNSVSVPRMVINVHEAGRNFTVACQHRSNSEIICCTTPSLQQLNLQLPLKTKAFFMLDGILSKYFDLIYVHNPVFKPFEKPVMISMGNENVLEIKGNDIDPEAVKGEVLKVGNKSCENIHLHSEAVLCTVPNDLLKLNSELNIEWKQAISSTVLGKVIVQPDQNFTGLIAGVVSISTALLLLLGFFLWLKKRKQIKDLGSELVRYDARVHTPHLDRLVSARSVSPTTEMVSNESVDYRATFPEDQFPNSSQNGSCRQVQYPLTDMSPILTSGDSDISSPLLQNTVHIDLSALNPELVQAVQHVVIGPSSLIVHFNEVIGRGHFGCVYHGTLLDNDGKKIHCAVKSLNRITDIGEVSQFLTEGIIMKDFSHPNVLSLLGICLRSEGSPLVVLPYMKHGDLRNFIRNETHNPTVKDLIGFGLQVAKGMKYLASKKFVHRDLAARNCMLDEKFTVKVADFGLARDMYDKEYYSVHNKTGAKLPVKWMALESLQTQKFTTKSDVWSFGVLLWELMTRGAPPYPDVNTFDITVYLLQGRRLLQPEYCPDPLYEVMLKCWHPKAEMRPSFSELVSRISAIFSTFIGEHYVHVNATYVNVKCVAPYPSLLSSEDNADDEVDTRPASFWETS
# How it was run: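 NCI-H441 cells, 1.5×10^5 in serum-free medium, placed in upper Transwell chamber (8 µm pores; Matrigel-coated for invasion). Lower chamber serum-free medium ± HGF 100 ng/mL, with compound. After 24 h at 37 °C, non-migrated cells removed. Traversed cells stained with 0.1% crystal violet 15 min and imaged in 5 fields per filter. Three independent experiments.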
# [2] = Selectivity ratio of IC50 for human BGC823 cells to IC50 for human MKN45 cells; type: ADME, cell-based; conditions: bgc-823
# How it was run: (§1)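 Both IC50s in each ratio come from one proliferation assay. Cells were seeded and exposed the next day to a range of concentrations for 72 h, then read by SRB or MTT. IC50s were fitted by four-parameter concentration–response, with each concentration at least in triplicate and at least 2 experiments. BaF3/TPR-Met is murine pre-B BaF3 transfected with TPR-MET and puromycin-selected.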
# [3] = target: T1, Hepatocyte growth factor receptor; experiment: Inhibition of c-Met in human EBC1 cells assessed as reduction in ERK phosphorylation at Tyrosine 204 at 10 nM after 1 hr by Western blot analysis; type: cell-based
# How it was run: (§2)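 EBC-1 or MKN45 cells treated with compound 1 h at 37 °C without HGF, then lysed in 1× SDS sample buffer. Lysates run on 10% SDS-PAGE and transferred to nitrocellulose. Probed with antibodies to c-Met, phospho-c-Met, phospho-ERK1/2, phospho-AKT, AKT and GAPDH, then HRP secondary. ECL detection.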
# [4] = Antiproliferative activity against human MGC803 cells after 72 hrs by SRB or MTT assay; type: functional, cell-based; conditions: MGC-803, 72 h
# How it was run: (§3)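 Cells seeded, exposed next day to a range of concentrations for 72 h. Growth read by sulforhodamine B or MTT. IC50 from four-parameter concentration-response fit. Each concentration tested at least in triplicate, with at least 2 experiments.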
# [5] = Selectivity ratio of IC50 for human SMMC7721 cells to IC50 for mouse BAF3 cells expressing TPR-MET; type: ADME, cell-based
# [6] = Selectivity ratio of IC50 for human NCI-H226 cells to IC50 for mouse BAF3 cells expressing TPR-MET; type: ADME, cell-based; how it was run: as §1
# [7] = target: T1, Hepatocyte growth factor receptor; experiment: Inhibition of c-Met phosphorylation at Tyrosine 1235 in human EBC1 cells at 10 nM after 1 hr by Western blot analysis; type: cell-based; how it was run: as §2
# EBC-1 = experiment: Antitumor activity against human EBC1 cells xenografted in po dosed athymic nude mouse assessed as tumor growth inhibition administered bid for 21 days measured twice a week during compound dosing; type: functional, organism-based
# How it was run: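 Nude mice bearing s.c. tumours. Cells were first grown s.c. to 700–800 mm³, then 1.5 mm³ fragments were transplanted s.c. into the right flank. Mice were randomised at 100–200 mm³ (n=6 treated, n=12 vehicle) and dosed orally twice daily for 21 days. Caliper measurement twice weekly; TV = length×width²/2. TGI taken on the final day versus vehicle; Student's t test.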
# [8] = Selectivity ratio of IC50 for human SPCA1 cells to IC50 for human MKN45 cells; type: ADME, cell-based; conditions: SPCA1 cells versus MKN45 cells
# [9] = Selectivity ratio of IC50 for human NCI-H661 cells to IC50 for mouse BAF3 cells expressing TPR-MET; type: ADME, cell-based; how it was run: as §1
# [10] = Antiproliferative activity against human SNU16 cells after 72 hrs by SRB or MTT assay; type: functional, cell-based; conditions: SNU-16, 72 h; how it was run: as §3
# [11] = Selectivity ratio of IC50 for human SGC7901 cells to IC50 for mouse BAF3 cells expressing TPR-MET; type: ADME, cell-based
# How it was run: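 Each cell line was seeded in 96-well plates, then exposed the next day to a range of compound concentrations for 72 h. Growth was read by SRB or MTT assay, and IC50 was fitted by a four-parameter concentration-response curve. Each concentration was run at least in triplicate, in at least 2 experiments. BaF3/TPR-Met are murine pre-B BaF3 cells transfected with TPR-MET cDNA and selected in puromycin.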
# [12] = Antiproliferative activity against human U87MG cells after 72 hrs by SRB or MTT assay; type: functional, cell-based, U-87MG ATCC; conditions: U-87 MG; how it was run: as §3
# [13] = target: TPR/MET fusion protein (Mus musculus) (UniProt P16056+F6ZDS4); experiment: Inhibition of TPR-MET in mouse BAF3 cells assessed as reduction in ERK phosphorylation at Threonine 202 at 10 nM after 1 hr by Western blot analysis; type: cell-based
# How it was run: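 BaF3 stably expressing TPR-MET (puromycin-selected), grown with IL-3-conditioned medium. Treated 1 h at 37 °C, lysed in SDS sample buffer. 10% SDS-PAGE and immunoblot for phospho-c-Met, phospho-ERK1/2, phospho-AKT and totals; ECL detection.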
# [14] = Selectivity ratio of IC50 for human 786-0 cells to IC50 for human EBC1 cells; type: ADME, cell-based; how it was run: as §1
# [15] = target: Receptor tyrosine-protein kinase erbB-4 (Homo sapiens) (UniProt Q15303); experiment: Inhibition of recombinant ERBB4 (unknown origin) using poly (Glu, Tyr) 4:1 as substrate at 1000 nM incubated for 60 mins by ELISA relative to control
# Receptor tyrosine-protein kinase erbB-4 (Homo sapiens), sequence (Q15303 whole entry): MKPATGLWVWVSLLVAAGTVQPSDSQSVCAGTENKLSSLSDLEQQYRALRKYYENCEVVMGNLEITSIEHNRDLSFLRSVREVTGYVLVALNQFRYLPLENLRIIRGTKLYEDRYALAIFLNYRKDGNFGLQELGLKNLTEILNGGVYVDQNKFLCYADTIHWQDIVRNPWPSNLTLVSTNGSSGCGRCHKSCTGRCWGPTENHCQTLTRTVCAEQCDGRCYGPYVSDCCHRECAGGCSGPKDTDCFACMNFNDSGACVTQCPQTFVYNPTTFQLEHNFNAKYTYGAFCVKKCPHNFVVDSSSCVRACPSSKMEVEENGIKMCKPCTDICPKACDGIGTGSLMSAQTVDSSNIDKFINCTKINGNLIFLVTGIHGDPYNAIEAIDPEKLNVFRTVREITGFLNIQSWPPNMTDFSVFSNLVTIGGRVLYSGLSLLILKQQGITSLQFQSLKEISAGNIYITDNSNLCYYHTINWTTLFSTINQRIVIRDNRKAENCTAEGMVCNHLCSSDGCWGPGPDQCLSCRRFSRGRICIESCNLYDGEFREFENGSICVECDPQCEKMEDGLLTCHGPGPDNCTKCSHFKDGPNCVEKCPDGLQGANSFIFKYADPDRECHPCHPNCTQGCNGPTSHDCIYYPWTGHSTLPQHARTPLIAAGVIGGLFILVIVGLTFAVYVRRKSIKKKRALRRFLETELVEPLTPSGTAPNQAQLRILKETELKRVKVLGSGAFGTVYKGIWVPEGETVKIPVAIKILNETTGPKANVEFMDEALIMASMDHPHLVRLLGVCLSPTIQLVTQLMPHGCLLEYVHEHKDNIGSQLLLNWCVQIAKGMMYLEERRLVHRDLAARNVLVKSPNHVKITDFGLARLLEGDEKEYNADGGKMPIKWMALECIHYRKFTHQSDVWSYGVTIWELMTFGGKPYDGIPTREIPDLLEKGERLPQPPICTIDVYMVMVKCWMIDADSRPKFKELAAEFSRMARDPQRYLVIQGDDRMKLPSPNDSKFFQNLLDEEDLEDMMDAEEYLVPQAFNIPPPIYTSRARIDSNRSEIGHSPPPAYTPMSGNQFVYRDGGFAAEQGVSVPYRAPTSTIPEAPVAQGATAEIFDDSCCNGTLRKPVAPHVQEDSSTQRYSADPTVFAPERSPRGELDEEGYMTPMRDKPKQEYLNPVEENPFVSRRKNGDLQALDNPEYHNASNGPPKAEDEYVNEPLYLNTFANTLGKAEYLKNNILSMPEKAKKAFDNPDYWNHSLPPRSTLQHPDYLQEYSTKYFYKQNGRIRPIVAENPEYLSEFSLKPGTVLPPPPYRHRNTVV
# How it was run: (§4)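 Recombinant tyrosine kinases assayed on wells precoated with poly(Glu,Tyr)4:1 (20 µg/mL). ATP 10 µmol/L in HEPES pH 7.4 buffer with MgCl2, MnCl2, Na3VO4 and DTT; compound in 1% DMSO, 1% DMSO as control. Reaction 60 min at 37 °C. Phosphotyrosine detected with PY99 and HRP anti-mouse, o-phenylenediamine, A490. Inhibition % relative to control; two experiments.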
# [16] = Selectivity ratio of IC50 for human NCI-H292 cells to IC50 for human EBC1 cells; type: ADME, cell-based; how it was run: as §1
# [17] = target: Vascular endothelial growth factor receptor 1 (Homo sapiens) (UniProt P17948); experiment: Inhibition of recombinant FLT1 (unknown origin) using poly (Glu, Tyr) 4:1 as substrate at 1000 nM incubated for 60 mins by ELISA relative to control; how it was run: as §4
# [18] = target: Receptor tyrosine-protein kinase erbB-2 (Homo sapiens) (UniProt P04626); experiment: Inhibition of recombinant ERBB2 (unknown origin) using poly (Glu, Tyr) 4:1 as substrate at 1000 nM incubated for 60 mins by ELISA relative to control; how it was run: as §4
# Receptor tyrosine-protein kinase erbB-2 (Homo sapiens), sequence (P04626 whole entry): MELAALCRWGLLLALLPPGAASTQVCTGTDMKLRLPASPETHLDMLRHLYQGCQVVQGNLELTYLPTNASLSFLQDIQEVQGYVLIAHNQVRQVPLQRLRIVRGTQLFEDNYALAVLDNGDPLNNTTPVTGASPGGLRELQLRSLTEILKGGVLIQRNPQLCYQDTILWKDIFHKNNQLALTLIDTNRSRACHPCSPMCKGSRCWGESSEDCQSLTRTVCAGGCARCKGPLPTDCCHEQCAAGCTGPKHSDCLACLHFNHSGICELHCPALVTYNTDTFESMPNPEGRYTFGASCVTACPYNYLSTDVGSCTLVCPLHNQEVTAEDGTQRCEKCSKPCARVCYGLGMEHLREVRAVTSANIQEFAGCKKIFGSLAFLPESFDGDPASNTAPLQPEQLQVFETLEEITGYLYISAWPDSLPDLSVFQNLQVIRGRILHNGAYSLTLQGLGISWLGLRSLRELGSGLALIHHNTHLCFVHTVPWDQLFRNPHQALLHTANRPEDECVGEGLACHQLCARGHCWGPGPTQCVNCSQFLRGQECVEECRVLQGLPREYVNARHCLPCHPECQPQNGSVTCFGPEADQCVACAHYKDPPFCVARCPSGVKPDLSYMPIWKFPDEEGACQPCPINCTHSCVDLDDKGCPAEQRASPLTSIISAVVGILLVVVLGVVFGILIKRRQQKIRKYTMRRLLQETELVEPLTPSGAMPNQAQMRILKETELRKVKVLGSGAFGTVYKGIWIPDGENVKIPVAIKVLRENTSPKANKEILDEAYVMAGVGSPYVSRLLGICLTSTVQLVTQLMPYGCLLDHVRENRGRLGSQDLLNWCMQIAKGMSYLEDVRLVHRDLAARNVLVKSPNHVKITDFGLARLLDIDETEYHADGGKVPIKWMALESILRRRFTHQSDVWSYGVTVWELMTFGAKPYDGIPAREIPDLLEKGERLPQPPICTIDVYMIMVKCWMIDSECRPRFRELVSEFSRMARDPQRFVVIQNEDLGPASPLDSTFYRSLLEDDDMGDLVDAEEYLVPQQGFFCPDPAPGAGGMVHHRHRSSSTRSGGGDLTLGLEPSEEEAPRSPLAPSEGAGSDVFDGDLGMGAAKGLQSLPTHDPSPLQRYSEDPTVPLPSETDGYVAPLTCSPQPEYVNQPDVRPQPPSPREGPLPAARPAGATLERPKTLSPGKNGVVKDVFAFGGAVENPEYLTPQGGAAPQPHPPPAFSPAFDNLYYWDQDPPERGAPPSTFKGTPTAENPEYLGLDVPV
# [19] = target: Fibroblast growth factor receptor 1 (Homo sapiens) (UniProt P11362); experiment: Inhibition of recombinant FGFR1 (unknown origin) using poly (Glu, Tyr) 4:1 as substrate at 1000 nM incubated for 60 mins by ELISA relative to control; how it was run: as §4
# Fibroblast growth factor receptor 1 (Homo sapiens), sequence (P11362 22-822 limits assumed): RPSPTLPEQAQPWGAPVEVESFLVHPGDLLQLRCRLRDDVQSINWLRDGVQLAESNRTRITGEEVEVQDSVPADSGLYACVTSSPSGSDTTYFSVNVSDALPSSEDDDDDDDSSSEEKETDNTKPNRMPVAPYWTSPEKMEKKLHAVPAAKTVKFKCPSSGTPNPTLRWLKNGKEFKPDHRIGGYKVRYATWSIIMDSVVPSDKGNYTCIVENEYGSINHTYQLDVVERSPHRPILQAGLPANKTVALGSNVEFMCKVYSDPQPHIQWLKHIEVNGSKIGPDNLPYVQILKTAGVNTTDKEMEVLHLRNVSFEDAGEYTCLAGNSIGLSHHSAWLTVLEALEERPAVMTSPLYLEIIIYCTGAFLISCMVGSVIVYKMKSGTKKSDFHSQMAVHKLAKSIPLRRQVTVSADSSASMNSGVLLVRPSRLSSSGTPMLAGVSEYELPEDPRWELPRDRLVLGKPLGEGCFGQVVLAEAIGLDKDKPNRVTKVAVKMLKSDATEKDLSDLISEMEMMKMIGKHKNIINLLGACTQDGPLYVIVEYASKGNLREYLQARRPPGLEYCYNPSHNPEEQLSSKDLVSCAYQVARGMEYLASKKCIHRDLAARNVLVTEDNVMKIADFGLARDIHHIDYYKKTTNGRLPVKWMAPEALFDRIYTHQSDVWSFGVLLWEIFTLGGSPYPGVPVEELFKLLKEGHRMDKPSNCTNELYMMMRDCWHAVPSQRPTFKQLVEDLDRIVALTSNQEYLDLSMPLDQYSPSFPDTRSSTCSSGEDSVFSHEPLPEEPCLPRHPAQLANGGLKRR
# [20] = target: Macrophage-stimulating protein receptor (Homo sapiens) (UniProt Q04912); experiment: Inhibition of recombinant RON (unknown origin) using poly (Glu, Tyr) 4:1 as substrate at 1000 nM incubated for 60 mins by ELISA relative to control; how it was run: as §4
# [21] = target: T1, Hepatocyte growth factor receptor; experiment: Inhibition of c-Met in human EBC1 cells assessed as reduction in ERK phosphorylation at Threonine 202 at 10 nM after 1 hr by Western blot analysis; type: cell-based; how it was run: as §2
# [22] = Selectivity ratio of IC50 for human BGC823 cells to IC50 for human EBC1 cells; type: ADME, cell-based; conditions: bgc-823; how it was run: as §1
smiles,measurement,setting,value
Fc1ccc(-c2cnc3nnc(C(F)(F)c4ccc5ncccc5c4)n3n2)cc1,inhibition,[1],Dose-dependent effect
same,Ratio IC50,[2],> 10000
same,inhibition,[3],Active
same,IC50,[4],> 10 µM
same,Ratio IC50,[5],10000
same,Ratio IC50,[6],10000
same,inhibition,[7],Active
same,TGI,EBC-1,Dose-dependent effect
same,selectivity ratio,[8],> 10000
same,Ratio IC50,[9],> 10000
same,IC50,[10],> 10 µM
same,Ratio IC50,[11],> 10000
same,IC50,[12],> 10 µM
same,inhibition,[13],Active
same,Ratio IC50,[14],10000
same,inhibition,[15],26.8%
same,Ratio IC50,[16],10000
same,inhibition,[17],11.5%
same,inhibition,[18],31.5%
same,inhibition,[19],12.8%
same,inhibition,[20],33.9%
same,inhibition,[21],Active
same,Ratio IC50,[22],> 10000
